The structures appear in SMILES notation. ≈ marks a conversion by molar mass, not a printed value. A value given as a limit tells only on which side of the number the result lay.

The test system of one test is Plasmodium falciparum. In words: Antiplasmodial activity after 48 hrs against chloroquine and pyrimethamine-resistant Plasmodium falciparum K1 in human erythrocytes by [3H]hypoxanthine uptake. Type of test: functional, organism-based. The method, boiled down:
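P. falciparum K1 in human red cells in RPMI 1640 with 5% Albumax, exposed to serial drug dilutions. Incubated 48 h at 37°C under reduced oxygen, then 0.5 μCi [³H]hypoxanthine per well for 24 h more. Cells harvested onto glass-fibre filters and counted by scintillation. Result expressed as % of untreated control, with IC50 from sigmoidal curve. Duplicate, plus an independent repeat for actives.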

Test [1] deals with T1, Squalene synthase (Homo sapiens, UniProt P37268).
T1 sequence (P37268 whole entry): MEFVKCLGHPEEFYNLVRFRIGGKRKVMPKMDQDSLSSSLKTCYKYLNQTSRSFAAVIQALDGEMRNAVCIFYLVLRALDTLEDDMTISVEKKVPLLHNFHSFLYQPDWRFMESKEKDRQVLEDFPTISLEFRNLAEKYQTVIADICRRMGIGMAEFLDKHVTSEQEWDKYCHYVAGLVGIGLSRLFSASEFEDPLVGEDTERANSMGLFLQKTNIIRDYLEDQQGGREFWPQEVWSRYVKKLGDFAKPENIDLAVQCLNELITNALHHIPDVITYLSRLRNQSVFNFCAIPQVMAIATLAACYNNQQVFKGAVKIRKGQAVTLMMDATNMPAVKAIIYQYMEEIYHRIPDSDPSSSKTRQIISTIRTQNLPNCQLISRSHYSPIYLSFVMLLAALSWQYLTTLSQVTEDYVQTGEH
In words: Inhibition of human recombinant squalene synthase expressed in Escherichia coli BL21(DE3 pLysS) by liquid scintillation counter. The method in brief:
(§1)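 Human SQS in extracts of E. coli BL21(DE3 pLysS) carrying pHSS16, assayed under the same conditions as the L. major enzyme. Buffer: phosphate pH 7.4, MgCl2, CHAPS, Tween 80, DTT, BSA, and NADPH with a regenerating system. Substrate 0.5 μM radiolabelled farnesyl pyrophosphate. Squalene band radioactivity counted by scintillation.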

Test [2] has as its system Leishmania amazonensis. Description: Inhibition of sterol biosynthesis in Leishmania mexicana amazonensis promastigotes assessed as reduction in endogenous episterol level at 1 uM after 96 hrs by gas-liquid chromatography. Type of test: functional. The arrangement: scale not given: the % may be the effect or the level left. The method, boiled down:
(§2)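 L. mexicana promastigotes exposed to compound for 96 h. Total lipids extracted and neutral sterols separated from polar lipids by silicic acid column chromatography. Sterols analysed by TLC and by quantitative capillary gas-liquid chromatography with mass spectrometry. Composition expressed as mass % of free sterols, compared with untreated control.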

The subject of the next test is L6. In words: Cytotoxicity against rat L6 cells after 72 hrs by resazurin assay. Type of test: cell-based. The note with it: L6, 72 h. The method, boiled down: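 L-6 cells seeded at 4 × 10⁴ cells/ml in RPMI 1640 with 10% FBS and 2 mM L-glutamine. After 24 h, medium replaced with serial drug dilution and incubated for 72 h at 37°C in 5% CO2. Resazurin added for 2–4 h, fluorescence read at ex 536/em 588 nm. IC50 from sigmoidal curve. Duplicate, with an independent repeat for actives.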
A general note: Resazurin is reduced to fluorescent resorufin, in cell work by metabolically active cells.

A further test has as its system Trypanosoma cruzi. In words: Antitrypanosomal activity against trypomastigotes of Trypanosoma cruzi Tulahuen C2C4 containing lacZ gene in rat L6 cells after 4 days by chlorophenol red-beta-D-galactopyranoside/Nonidet assay. Format: functional, organism-based. Conditions: Tulahuen C2C4, L6, 96 h; call rule not given here. The method in brief:
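L-6 rat myoblasts seeded at 2,000 cells/well in RPMI 1640 with 10% FBS and 2 mM L-glutamine. After 24 h, 5,000 T. cruzi Tulahuen C2C4 lacZ trypomastigotes added with serial drug dilution. Incubated at 37°C in 5% CO2 for 4 days. CPRG/Nonidet substrate added and colour read at 540 nm after 2–4 h. IC50 from sigmoidal curve. Duplicate determinations.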

Test [3] relates to Leishmania amazonensis. Description: Inhibition of sterol biosynthesis in Leishmania mexicana amazonensis promastigotes assessed as reduction in exogenous cholesterol level at 1 uM after 96 hrs by gas-liquid chromatography. The arrangement: scale not given: the % may be the effect or the level left. Format: functional. The method, boiled down:
as §2

In test [4] the target is T2, Farnesyltransferase, putative (Leishmania major, UniProt Q4Q5W4).
T2 sequence (Q4Q5W4 whole entry): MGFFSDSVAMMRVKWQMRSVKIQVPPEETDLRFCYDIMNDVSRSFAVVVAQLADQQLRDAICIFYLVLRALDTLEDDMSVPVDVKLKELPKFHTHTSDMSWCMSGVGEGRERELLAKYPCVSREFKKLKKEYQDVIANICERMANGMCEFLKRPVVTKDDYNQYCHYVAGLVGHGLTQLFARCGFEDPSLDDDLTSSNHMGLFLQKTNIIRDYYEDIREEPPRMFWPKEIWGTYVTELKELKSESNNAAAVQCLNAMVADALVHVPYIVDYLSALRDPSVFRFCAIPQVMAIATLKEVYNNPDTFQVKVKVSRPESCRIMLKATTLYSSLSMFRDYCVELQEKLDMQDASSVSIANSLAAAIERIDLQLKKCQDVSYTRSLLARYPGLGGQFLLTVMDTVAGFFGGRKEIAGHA
In words: Inhibition of Leishmania major recombinant squalene synthase expressed in Escherichia coli by liquid scintillation counter. The method in brief: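 Soluble E. coli extract expressing L. major SQS truncated by 16 N-terminal and 40 C-terminal residues. Buffer: 50 mM phosphate pH 7.4, 20 mM MgCl2, 5 mM CHAPS, 1% Tween 80, 10 mM DTT, BSA, 0.25 mM NADPH, and a glucose-6-phosphate/G6PDH regenerating system. Substrate 0.5 μM radiolabelled farnesyl pyrophosphate. Squalene band counted by scintillation. IC50 from hyperbolic plot of five concentrations in duplicate, usually run twice.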

The test system of test [5] is Leishmania amazonensis. Description: Inhibition of sterol biosynthesis in Leishmania mexicana amazonensis promastigotes assessed as reduction in endogenous 5-dehydro episterol level at 0.3 uM after 96 hrs by gas-liquid chromatography. The arrangement: scale not given: the % may be the effect or the level left. Format: functional. The method in brief: (§3)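 Promastigotes grown in liver infusion-tryptose medium with lactalbumin and 10% fetal calf serum at 26°C, static; drug added at 0.5 × 10⁷ to 1 × 10⁷ cells/ml and cells exposed for 96 h. Total lipids extracted; neutral lipids separated from polar lipids by silicic acid column chromatography; free sterols quantified by capillary gas-liquid chromatography and mass spectrometry as mass % of total sterols.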

The subject of test [6] is Leishmania amazonensis. In words: Inhibition of sterol biosynthesis in Leishmania mexicana amazonensis promastigotes assessed as reduction in endogenous episterol level at 0.3 uM after 96 hrs by gas-liquid chromatography. The arrangement: scale not given: the % may be the effect or the level left. Type of test: functional. The method in brief: as §3
Test [7] deals with Leishmania amazonensis. Description: Inhibition of sterol biosynthesis in Leishmania mexicana amazonensis promastigotes assessed as reduction in exogenous cholesterol level at 0.3 uM after 96 hrs by gas-liquid chromatography. Format: functional. Also on record: scale not given: the % may be the effect or the level left. The method, boiled down:
as §3

Another test has as its system Leishmania donovani. In words: Antileishmanial activity against Leishmania donovani MHOM/ET/67/L82 axenic amastigotes after 72 hrs by resazurin assay. Type of test: functional, organism-based. The note with it: MHOM/ET/67/L82, 72 h. The method, boiled down: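 L. donovani MHOM/ET/67/L82 amastigotes grown axenically at 37°C in synthetic minimal medium at pH 5.4 with 10% heat-inactivated FBS under 5% CO2. 1 × 10⁵ amastigotes per well with seven threefold dilutions, 30 to 0.041 μg/ml. After 72 h, resazurin added for 2–4 h more. Fluorescence read at ex 536/em 588 nm. IC50 taken from sigmoidal curve. Run in duplicate, with an independent repeat for actives.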

Test [8] has as its system Trypanosoma brucei rhodesiense. In words: Trypanocidal activity against Trypanosoma brucei rhodesiense STIB 900 bloodstream form after 72 hrs by resazurin assay. Format: functional, organism-based. Conditions: STIB 900, 72 h. The method in brief:
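T. b. rhodesiense STIB 900 bloodstream forms in MEM with 2-mercaptoethanol and 15% heat-inactivated horse serum, with serial drug dilutions. Incubated 72 h at 37°C in 5% CO2. Resazurin added for 2–4 h more, fluorescence read at ex 536/em 588 nm. IC50 from sigmoidal curve. Duplicate, with an independent repeat for actives.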

Test [9] deals with Leishmania amazonensis. In words: Inhibition of sterol biosynthesis in Leishmania mexicana amazonensis promastigotes assessed as reduction in endogenous 5-dehydro episterol level at 1 uM after 96 hrs by gas-liquid chromatography. Format: functional. Also on record: scale not given: the % may be the effect or the level left. The method, boiled down:
as §2

For test [10], the system named is Leishmania amazonensis. In words: Antileishmanial activity against Leishmania mexicana amazonensis promastigotes by trypan blue exclusion method. Format: functional, organism-based. The method in brief:
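L. mexicana amazonensis promastigotes cultured in liver infusion-tryptose medium with lactalbumin and 10% FCS at 26°C, unagitated. Cultures started at 2 × 10⁶ cells/ml and drug added at 0.5–1 × 10⁷ cells/ml. Density counted by electronic particle counter and hemocytometer. Viability by trypan blue exclusion. Triplicate growth experiments.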

Test [11] relates to Leishmania amazonensis. Description: Inhibition of sterol biosynthesis in Leishmania mexicana amazonensis promastigotes assessed as reduction in endogenous cholesta-5,7,24-trien-3beta-ol level at 1 uM after 96 hrs by gas-liquid chromatography. Also on record: scale not given: the % may be the effect or the level left. Type of test: functional. The method, boiled down: as §2

Test [12] deals with Leishmania amazonensis. In words: Inhibition of sterol biosynthesis in Leishmania mexicana amazonensis promastigotes assessed as reduction in endogenous 5-dehydro episterol level at 3 uM after 96 hrs by gas-liquid chromatography. Type of test: functional. The arrangement: scale not given: the % may be the effect or the level left. The method in brief:
as §2

The test system of test [13] is Leishmania amazonensis. In words: Inhibition of sterol biosynthesis in Leishmania mexicana amazonensis promastigotes assessed as reduction in endogenous episterol level at 3 uM after 96 hrs by gas-liquid chromatography. Type of test: functional. The arrangement: scale not given: the % may be the effect or the level left. The method in brief:
as §2

Test [14] concerns Leishmania amazonensis. Description: Inhibition of sterol biosynthesis in Leishmania mexicana amazonensis promastigotes assessed as reduction in endogenous cholesta-5,7,24-trien-3beta-ol level at 3 uM after 96 hrs by gas-liquid chromatography. Format: functional. Also on record: scale not given: the % may be the effect or the level left. The method, boiled down: as §2
Test [15] has as its system Leishmania amazonensis. In words: Inhibition of sterol biosynthesis in Leishmania mexicana amazonensis promastigotes assessed as reduction in exogenous cholesterol level at 3 uM after 96 hrs by gas-liquid chromatography. Also on record: scale not given: the % may be the effect or the level left. Format: functional. The method, boiled down: as §2
Test [16] has as its system Leishmania amazonensis. In words: Inhibition of sterol biosynthesis in Leishmania mexicana amazonensis promastigotes assessed as reduction in endogenous cholesta-7,24-dien-3beta-ol level at 3 uM after 96 hrs by gas-liquid chromatography. Type of test: functional. Also on record: scale not given: the % may be the effect or the level left. The method, boiled down:
as §2

The target in test [17] is T1, Squalene synthase. Description: Inhibition of human recombinant squalene synthase expressed in Escherichia coli BL21(DE3 pLysS) up to 1 uM by liquid scintillation counter. The method, boiled down:
as §1

As usually defined, the IC50 is the concentration that gives 50% inhibition. Broadly, the MIC is the lowest concentration found to suppress growth. For `COc1ccc2cc(C3=CN4CCC3CC4)ccc2c1`, the IC50 with Plasmodium falciparum turned out to be 9 µM; on Squalene synthase [1], 2.8 µM; in the test with L6, 98.8 µM; with Trypanosoma cruzi, 10.2 µM; in test [4] it was 0.49 µM; in the test with Leishmania donovani, 1.4 µM. Moreover, 2.2 µM corresponded to half-maximal inhibition in [8] (IC50). Further, the Activity with Leishmania amazonensis [2] is 15.8%; in the test with Leishmania amazonensis [3], 41.2%; in the test on Leishmania amazonensis [5], 72.7%; with Leishmania amazonensis [6] it was 13.4%; in the test on Leishmania amazonensis [7], 13.9%; in the test on Leishmania amazonensis [9], 43%. The same molecule gave an MIC against Leishmania amazonensis [10] of 0.3 µM (≈ 0.0796 µg/mL).

Regarding `CC(C)(C)[Si](C)(C)Oc1ccc(C2=CN3CCC2CC3)cc1`, the Activity with Leishmania amazonensis [11] is recorded as 9%; in the test on Leishmania amazonensis [12] it was 21.2%; with Leishmania amazonensis [2], 7.1%; in the test on Leishmania amazonensis [13], 7.9%; in the test on Leishmania amazonensis [3], 29.2%; in the test with Leishmania amazonensis [14], 10.7%. Besides, the Activity was found to be 55.4% in the test with Leishmania amazonensis [15], 4.8% in the test with Leishmania amazonensis [16] and 54.7% in the test on Leishmania amazonensis [9]. Moreover, the half-inhibitory concentration (IC50) in the test on Plasmodium falciparum was 4.1 µM; with L6 it was 23.8 µM; in the test with Trypanosoma cruzi it was 16.3 µM; in test [4] it was more than 1 µM; in the test on Leishmania donovani, 31.1 µM; in [8], 2.1 µM. The molecule also showed an MIC with Leishmania amazonensis [10] of 3 µM (≈ 0.947 µg/mL).

On to `c1ccc(-c2ccc(CC3CN4CCC3CC4)cc2)cc1` (configuration not stated), for which the Activity is given as 10.4% in the test on Leishmania amazonensis [11], 8.2% in the test on Leishmania amazonensis [2], 51.1% in the test on Leishmania amazonensis [3] and 30.3% with Leishmania amazonensis [9]. Besides, the IC50 with Plasmodium falciparum was 2.8 µM; in the test with L6, 20.5 µM; in the test on Trypanosoma cruzi it was 4.7 µM; at Squalene synthase [17], “Not Active”; in [4], more than 1 µM; with Leishmania donovani, more than 108 µM. Besides, the IC50 in test [8] was determined as 0.7 µM. Also, the MIC against Leishmania amazonensis [10] was found to be 1 µM (≈ 0.277 µg/mL).
